# ChEMBL document CHEMBL3244387, “Isolation, characterization, and properties of a labile hydrolysis product of the antitumor nucleoside, 5-azacytidine” (J Med Chem, 1978)
# Assays:
# [1] = Stability of the compound in water assessed as compound remaining at 2.6 mg/ml at 37 degC after 4 hrs by UV-HPLC analysis; type: physicochemical; settings: read-out: Stability
# Mus musculus [2] = assay: Toxicity in mouse L1210 cells allografted CDF1 mouse assessed as change in body weight between day 1 and day 5 at 20 mg/kg, ip dosed on days 1 and 5; type: organism-based; design: dose 20 mg/kg, route intraperitoneal; settings: in vivo
# Procedure, shortened: (§1)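 Female CDF1 mice, 11-12 weeks old, were given 0.1 mL L1210 suspension ip (1.43×10^6 cells/mL) on day 0. Drug was purified by preparative HPLC, dissolved in sterile 0.85% saline and given ip within 15 min, on days 1, 5 and 9. Ten mice per dose, with ten untreated controls. Weights on days 1, 5 and 9. Value is the mean body-weight change of treated minus control, in grams.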
# Mus musculus [3] = assay: Toxicity in mouse L1210 cells allografted CDF1 mouse assessed as change in body weight between day 1 and day 9 at 10 mg/kg, ip dosed on days 1, 5 and 9; type: organism-based; design: dose 10 mg/kg, route intraperitoneal; settings: in vivo; procedure, shortened: as §1
# [4] = Stability of the compound in water assessed as compound remaining at 2.6 mg/ml at 37 degC after 7 hrs by UV-HPLC analysis; type: physicochemical; settings: read-out: Stability
# Mus musculus [5] = assay: Toxicity in mouse L1210 cells allografted CDF1 mouse assessed as change in body weight between day 1 and day 5 at 60 mg/kg, ip dosed on days 1 and 5; type: organism-based; design: dose 60 mg/kg, route intraperitoneal; settings: in vivo; procedure, shortened: as §1
# Mus musculus [6] = assay: Toxicity in mouse L1210 cells allografted CDF1 mouse assessed as change in body weight between day 1 and day 5 at 40 mg/kg, ip dosed on days 1 and 5; type: organism-based; design: dose 40 mg/kg, route intraperitoneal; settings: in vivo; procedure, shortened: as §1
# Mus musculus [7] = assay: Toxicity in mouse L1210 cells allografted CDF1 mouse assessed as mortality at 5 to 60 mg/kg, ip; type: organism-based; design: dose 5-60 mg/kg, route intraperitoneal; settings: in vivo
# Procedure, shortened: (§2)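 L1210 ip implant (1.43×10^6 cells/mL, 0.1 mL) in female CDF1 mice, 11-12 weeks old. Freshly dissolved HPLC-purified drug in 0.85% saline given ip on days 1, 5 and 9; ten mice per dose. Toxicity scored as early death from acute toxicity, with body weights on days 1, 5 and 9 compared against untreated controls.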
# [8] = Half life in water at 2.6 mg/ml at 37 degC by UV-HPLC analysis; type: physicochemical
# L1210 [9] = assay: Antitumor activity against mouse L1210 cells allografted in CDF1 mouse assessed as increase in life span at 60 mg/kg, ip relative to control; type: functional; settings: route intraperitoneal
# Procedure, shortened: (§3)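 Female CDF1 mice, 11-12 weeks old, inoculated ip on day 0 with 0.1 mL L1210 suspension (1.43×10^6 cells/mL). Drug purified by preparative HPLC, dissolved in sterile 0.85% saline, injected ip within 15 min on days 1, 5 and 9. Ten mice per dose; ten untreated controls. Read-out: % increase in mean life span over controls; ≥25% counted as active; test run in duplicate.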
# Mus musculus [10] = assay: Toxicity in mouse L1210 cells allografted CDF1 mouse assessed as change in body weight between day 1 and day 5 at 10 mg/kg, ip dosed on days 1 and 5; type: organism-based; design: dose 10 mg/kg, route intraperitoneal; settings: in vivo; procedure, shortened: as §1
# [11] = Stability of the compound in water assessed as compound remaining at 2.6 mg/ml at 25 degC after 24 hrs by UV-HPLC analysis; type: physicochemical; settings: read-out: Stability
# Mus musculus [12] = assay: Toxicity in mouse L1210 cells allografted CDF1 mouse assessed as change in body weight between day 1 and day 9 at 60 mg/kg, ip dosed on days 1, 5 and 9; type: organism-based; design: dose 60 mg/kg, route intraperitoneal; settings: in vivo; procedure, shortened: as §1
# L1210 [13] = assay: Antitumor activity against mouse L1210 cells allografted in CDF1 mouse assessed as increase in life span at 10 mg/kg, ip relative to control; type: functional; settings: route intraperitoneal; procedure, shortened: as §3
# L1210 [14] = assay: Antitumor activity against mouse L1210 cells allografted in CDF1 mouse assessed as increase in life span at 5 mg/kg, ip relative to control; type: functional; settings: route intraperitoneal; procedure, shortened: as §3
# [15] = Half life in water at 2.6 mg/ml at 25 degC by UV-HPLC analysis; type: physicochemical
# Mus musculus [16] = assay: Toxicity in mouse L1210 cells allografted CDF1 mouse assessed as change in body weight between day 1 and day 5 at 5 mg/kg, ip dosed on days 1 and 5; type: organism-based; design: dose 5 mg/kg, route intraperitoneal; settings: in vivo; procedure, shortened: as §1
# Mus musculus [17] = assay: Toxicity in mouse L1210 cells allografted CDF1 mouse assessed as change in body weight between day 1 and day 9 at 20 mg/kg, ip dosed on days 1, 5 and 9; type: organism-based; design: dose 20 mg/kg, route intraperitoneal; settings: in vivo; procedure, shortened: as §1
# Mus musculus [18] = assay: Toxicity in mouse L1210 cells allografted CDF1 mouse assessed as change in body weight between day 1 and day 9 at 40 mg/kg, ip dosed on days 1, 5 and 9; type: organism-based; design: dose 40 mg/kg, route intraperitoneal; settings: in vivo; procedure, shortened: as §1
# L1210 [19] = assay: Antitumor activity against mouse L1210 cells allografted in CDF1 mouse assessed as increase in life span at 20 mg/kg, ip relative to control; type: functional; settings: route intraperitoneal; procedure, shortened: as §3
# Mus musculus [20] = assay: Toxicity in mouse L1210 cells allografted CDF1 mouse assessed as change in body weight between day 1 and day 9 at 5 mg/kg, ip dosed on days 1, 5 and 9; type: organism-based; design: dose 5 mg/kg, route intraperitoneal; settings: in vivo; procedure, shortened: as §1
# L1210 [21] = assay: Antitumor activity against mouse L1210 cells allografted in CDF1 mouse assessed as increase in life span at 40 mg/kg, ip relative to control; type: functional; settings: route intraperitoneal; procedure, shortened: as §3
# Mus musculus [22] = assay: Toxicity in mouse L1210 cells allografted CDF1 mouse assessed as mortality at 2.5 to 40 mg/kg, ip; type: organism-based; design: dose 2.5-40 mg/kg, route intraperitoneal; settings: in vivo; procedure, shortened: as §2
# L1210 [23] = assay: Antitumor activity against mouse L1210 cells allografted in CDF1 mouse assessed as increase in life span at 2.5 mg/kg, ip relative to control; type: functional; settings: route intraperitoneal
# Procedure, shortened: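 Female CDF1 mice, 11-12 weeks old, given 0.1 mL ip of L1210 cells at 1.43×10^6 cells/mL on day 0. Drug purified by preparative HPLC, dissolved in sterile 0.85% saline and injected ip within 15 min, on days 1, 5 and 9. Ten mice per dose, ten untreated controls. % ILS is the increase in mean life span over controls; ≥25% counted as active.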
# Half life in mice = settings: mouse, in vivo
# Mus musculus [24] = assay: Toxicity in mouse L1210 cells allografted CDF1 mouse assessed as change in body weight between day 1 and day 9 at 2.5 mg/kg, ip dosed on days 1, 5 and 9; type: organism-based; design: dose 2.5 mg/kg, route intraperitoneal; settings: in vivo; procedure, shortened: as §1
# Mus musculus [25] = assay: Toxicity in mouse L1210 cells allografted CDF1 mouse assessed as change in body weight between day 1 and day 5 at 2.5 mg/kg, ip dosed on days 1 and 5; type: organism-based; design: dose 2.5 mg/kg, route intraperitoneal; settings: in vivo; procedure, shortened: as §1
structure (smiles),measurement,setting,value
N=C(NC=O)NC(=O)N[C@@H]1O[C@H](CO)[C@@H](O)[C@H]1O,"remaining at 4 h, 2.6 mg/ml",[1],31%
same,Activity,Mus musculus [2],-1.9 g
same,Activity,Mus musculus [3],-3.4 g
same,"remaining at 7 h, 2.6 mg/ml",[4],25%
same,Activity,Mus musculus [5],-1.9 g
same,Activity,Mus musculus [6],-0.8 g
same,Activity,Mus musculus [7],Non-toxic
same,half-life at 2.6 mg/ml,[8],2 h
same,ILS at 60 mg/kg,L1210 [9],93%
same,Activity,Mus musculus [10],-1.6 g
same,"remaining at 24 h, 2.6 mg/ml",[11],24%
same,Activity,Mus musculus [12],-4.3 g
same,ILS at 10 mg/kg,L1210 [13],33%
same,ILS at 5 mg/kg,L1210 [14],17%
same,half-life at 2.6 mg/ml,[15],9 h
same,Activity,Mus musculus [16],-1.2 g
same,Activity,Mus musculus [17],-3.8 g
same,Activity,Mus musculus [18],-4.7 g
same,ILS at 20 mg/kg,L1210 [19],56%
same,Activity,Mus musculus [20],-2.6 g
same,ILS at 40 mg/kg,L1210 [21],85%
Nc1ncn([C@@H]2O[C@H](CO)[C@@H](O)[C@H]2O)c(=O)n1 [AZACITIDINE],Activity,Mus musculus [2],-1.6 g
same,Activity,Mus musculus [3],-4.5 g
same,Activity,Mus musculus [22],Non-toxic
same,ILS at 2.5 mg/kg,L1210 [23],33%
same,Activity,Mus musculus [6],-2.3 g
same,half-life,Half life in mice,< 6 h
same,Activity,Mus musculus [24],-5.7 g
same,Activity,Mus musculus [10],-1.8 g
same,ILS at 10 mg/kg,L1210 [13],86%
same,ILS at 5 mg/kg,L1210 [14],63%
same,Activity,Mus musculus [25],-1.5 g
same,Activity,Mus musculus [16],-1 g
same,Activity,Mus musculus [17],-5.1 g
same,Activity,Mus musculus [18],-6.5 g
same,ILS at 20 mg/kg,L1210 [19],130%
same,Activity,Mus musculus [20],-2.9 g
same,ILS at 40 mg/kg,L1210 [21],84%
